Activity calls are given as the source filed them. The rule behind the calls is not given here.
Key:
Format in all cases: functional
[1] = Effect on wound healing activity in non-diabetic adult human primary fibroblasts assessed as upregulation of MIF protein levels at 1.96 uM after 24 hrs by bead-based suspension array analysis; settings: Fibroblast
Fibroblast [2] = assay: Effect on pro-inflammatory related gene expression in non-diabetic young human primary fibroblasts assessed as PTGS2 mRNA levels at 9.81 uM after 6 hrs by qPCR analysis
Keratinocyte [3] = assay: Effect on pro-inflammatory related gene expression in non-diabetic young human primary keratinocytes assessed as PTGS2 mRNA levels at 1.96 uM after 6 hrs by qPCR analysis
Fibroblast [4] = assay: Effect on growth factor related gene expression in non-diabetic young human primary fibroblasts assessed as VEGFA mRNA levels at 1.96 uM after 6 hrs by qPCR analysis
Outline: (§1)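 Primary human dermal fibroblasts (young or adult nondiabetic, adult diabetic donor) were treated for 6 h against a 0.1% DMSO solvent control. RNA from 320 000 cells per sample was measured by Fluidigm Biomark high-throughput qPCR. Values are fold change relative to solvent control, from four independent experiments, with SD. One-way ANOVA with Bonferroni post-test was applied.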

Keratinocyte [5] = assay: Effect on pro-inflammatory related gene expression in non-diabetic adult human primary keratinocytes assessed as IL1B mRNA levels at 9.81 uM after 6 hrs by qPCR analysis
Keratinocyte [6] = assay: Effect on pro-inflammatory related gene expression in non-diabetic young human primary keratinocytes assessed as IL6 mRNA levels at 9.81 uM after 6 hrs by qPCR analysis
[7] = Effect on wound healing activity in diabetic adult human primary keratinocytes assessed as upregulation of IL8 protein levels at 1.96 uM after 24 hrs by bead-based suspension array analysis; settings: Keratinocyte
[8] = Effect on wound healing activity in non-diabetic adult human primary fibroblasts assessed as upregulation of RANTES protein levels at 1.96 uM after 24 hrs by bead-based suspension array analysis; settings: Fibroblast
Keratinocyte [9] = assay: Effect on cellular connection related gene expression in non-diabetic adult human primary keratinocytes assessed as CLDN4 mRNA levels at 1.96 uM after 6 hrs by qPCR analysis
Fibroblast [10] = assay: Effect on pro-inflammatory related gene expression in non-diabetic adult human primary fibroblasts assessed as IL6 mRNA levels at 1.96 uM after 6 hrs by qPCR analysis
[11] = Effect on wound healing activity in diabetic adult human primary keratinocytes assessed as upregulation of RANTES protein levels at 1.96 uM after 24 hrs by bead-based suspension array analysis; settings: Keratinocyte
[12] = Upregulation of wound healing activity related MCP1 protein levels in non-diabetic adult human primary keratinocytes at 1.96 uM after 24 hrs by bead-based suspension array analysis; settings: Keratinocyte
Keratinocyte [13] = assay: Effect on pro-inflammatory related gene expression in diabetic adult human primary keratinocytes assessed as IL6 mRNA levels at 1.96 uM after 6 hrs by qPCR analysis
Fibroblast [14] = assay: Effect on actin cytoskeleton in human non-diabetic primary fibroblasts assessed as formation of thin elongated cellular body at 10 nM after 2 hrs in presence of p-38 MAPK inhibitor LN 950 by rhodamine phalloidin-staining based fluorescence microscopic analysis
Outline: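 Subconfluent cells on glass coverslips, collagen type I coated for fibroblasts; keratinocytes starved 2 days before stimulation. Exposure 2 h, then rhodamine-phalloidin staining (1:25 in PBS) and fluorescence microscopy. Controls were DMSO as solvent and PDGF (fibroblasts) or CNF1 (keratinocytes). Where used, p38-MAPK inhibitor LN 950 (100 nM) was added 30 min beforehand.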

Fibroblast [15] = assay: Effect on antiinflammatory related gene expression in diabetic adult human primary fibroblasts assessed as NFKBIA mRNA levels at 9.81 uM after 6 hrs by qPCR analysis
Outline: (§2)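 Primary dermal fibroblasts from one nondiabetic young, one nondiabetic adult and one diabetic adult donor; 320 000 cells per sample, 6 h at 1.96 or 9.81 μM. RNA measured on a high-throughput qPCR chip. Fold change versus 0.1% DMSO control, four independent experiments, SD, one-way ANOVA with Bonferroni post-test.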

Keratinocyte [16] = assay: Effect on pro-inflammatory related gene expression in non-diabetic young human primary keratinocytes assessed as IL1R1 mRNA levels at 1.96 uM after 6 hrs by qPCR analysis
Keratinocyte [17] = assay: Effect on growth factor related gene expression in non-diabetic adult human primary keratinocytes assessed as VEGFA mRNA levels at 1.96 uM after 6 hrs by qPCR analysis
Outline: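 Primary human keratinocytes (nondiabetic young or adult, diabetic adult donors) were exposed to compound for 6 h, with 0.1% DMSO as solvent control. Total RNA came from 400 000 cells per sample and was assayed on a Fluidigm Biomark high-throughput qPCR chip. Results are fold change vs solvent control, from 2−4 independent experiments on two donors per group, with SD. Groups were compared by one-way ANOVA with Bonferroni post-test.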

[18] = Effect on wound healing activity in non-diabetic adult human primary fibroblasts assessed as upregulation of soluble ICAM1 protein levels at 1.96 uM after 24 hrs by bead-based suspension array analysis; settings: Fibroblast
Keratinocyte [19] = assay: Effect on wound healing activity in diabetic adult human primary keratinocytes assessed as increase in soluble gp130 part of IL6 receptor protein levels at 1.96 uM after 24 hrs by bead-based suspension array analysis
[20] = Effect on wound healing activity in diabetic adult human primary fibroblasts assessed as upregulation of soluble TNFR1 protein levels at 1.96 uM after 24 hrs by bead-based suspension array analysis; settings: Fibroblast
Fibroblast [21] = assay: Effect on pro-inflammatory related gene expression in diabetic adult human primary fibroblasts assessed as IL1B mRNA levels at 9.81 uM after 6 hrs by qPCR analysis; outline: as §1
Keratinocyte [22] = assay: Effect on AQP3 mRNA expression levels in non-diabetic young human primary keratinocytes at 1.96 uM after 6 hrs by qPCR analysis
Outline: (§3)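 Primary keratinocytes from nondiabetic young and adult and diabetic adult donors; 400 000 cells per sample, 6 h exposure at 1.96 or 9.81 μM. RNA extracted and read on a high-throughput qPCR chip. Results are fold change versus 0.1% DMSO solvent control from 5−7 independent experiments over two donors per group, SD, one-way ANOVA with Bonferroni post-test.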

Keratinocyte [23] = assay: Effect on ECM related gene expression in non-diabetic young human primary keratinocytes assessed as FBN1 mRNA levels at 1.96 uM after 6 hrs by qPCR analysis; outline: as §3
[24] = Effect on wound healing activity in diabetic adult human primary keratinocytes assessed as upregulation of MIP1alpha protein levels at 1.96 uM after 24 hrs by bead-based suspension array analysis; settings: Keratinocyte
Fibroblast [25] = assay: Effect on antiinflammatory related gene expression in non-diabetic adult human primary fibroblasts assessed as NFKBIA mRNA levels at 1.96 uM after 6 hrs by qPCR analysis; outline: as §2
Keratinocyte [26] = assay: Effect on MMP1 mRNA expression levels in diabetic adult human primary keratinocytes at 9.81 uM after 6 hrs by qPCR analysis; outline: as §3
Keratinocyte [27] = assay: Effect on chemokines related gene expression in diabetic adult human primary keratinocytes assessed as IL8 mRNA levels at 1.96 uM after 6 hrs by qPCR analysis
Fibroblast [28] = assay: Effect on pro-inflammatory related gene expression in non-diabetic adult human primary fibroblasts assessed as PTGS2 mRNA levels at 1.96 uM after 6 hrs by qPCR analysis

SMILES: C=C(C)[C@@H]1CC[C@]2(CO)CC[C@]3(C)[C@H](CC[C@@H]4[C@@]5(C)CC[C@H](O)C(C)(C)[C@@H]5CC[C@]43C)[C@@H]12 [BETULIN]
- Activity [1]: Active
- fold change (FC) (Fibroblast [2]): 14.7
- fold change (FC) (Keratinocyte [3]): 1.4
- fold change (FC) (Fibroblast [4]): 1.7
- fold change (FC) (Keratinocyte [5]): 0.9
- fold change (FC) (Keratinocyte [6]): 6
- Activity [7]: Active
- Activity [8]: Active
- fold change (FC) (Keratinocyte [9]): 1
- fold change (FC) (Fibroblast [10]): 278
- Activity [11]: Active
- Activity [12]: Active
- fold change (FC) (Keratinocyte [13]): 12.8
- Activity (Fibroblast [14]): Active
- fold change (FC) (Fibroblast [15]): 1.4
- fold change (FC) (Keratinocyte [16]): 0.9
- fold change (FC) (Keratinocyte [17]): 1.3
- Activity [18]: Active
- Activity (Keratinocyte [19]): Active
- Activity [20]: Active
- fold change (FC) (Fibroblast [21]): 2.9
- fold change (FC) (Keratinocyte [22]): 0.9
- fold change (FC) (Keratinocyte [23]): 1.8
- Activity [24]: Active
- fold change (FC) (Fibroblast [25]): 7.5
- fold change (FC) (Keratinocyte [26]): 1.8
- fold change (FC) (Keratinocyte [27]): 16.5
- fold change (FC) (Fibroblast [28]): 146

— ChEMBL document CHEMBL3853270, “Influence of Birch Bark Triterpenes on Keratinocytes and Fibroblasts from Diabetic and Nondiabetic Donors” (2016)
